Measurements: article PMC3790193 (British Journal of Cancer, 2013)
Where two headings read alike, the source gives them in different places.

Key:
[1] = type: in vivo, Rowett nude rats; conditions: for half-life / AUC: male, Rowett nude (Cr:NIH-ru), rat
Procedure, shortened: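 Male Rowett nude rats dosed once with drug in saline: 2 mg kg−1 i.p., or aerosol over 90 min nose-only (0.6 mg kg−1 deposited). Deposited dose = aerosol concentration × minute volume × time × deposition fraction (~10%) ÷ body weight. Three rats per group killed at each of 11 times over 96 h. Plasma and lung extracted by solid-phase extraction; LC/MS/MS on C18 column (25 °C), positive ESI. Non-compartmental analysis of per-time-point means.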

[2] = Aerosol characterisation; type: physicochemical; conditions: nebulised solution 5 mg ml^−1, Pari LC Plus nebulisers
Procedure, shortened: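 Aerosol from a 5 mg ml−1 solution made by three jet nebulisers, piped through a ~24 in, 1.58-cm stainless tube into a 52-port flow-past nose-only chamber (exhaust ~14 l min−1). Concentration measured gravimetrically on membrane filters. Particle size sampled from the breathing zone with a Mercer-style cascade impactor at ~2.0 l min−1; MMAD calculated from the impactor data.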

[3] = tested on: Calu-6 cells; experiment: Orthotopic lung cancer model, tumour burden; type: in vivo, Rowett nude rats; conditions: for reduction in tumour burden: vs vehicle
Procedure, shortened: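 Calu-6 cells instilled orotracheally into male nude rats. From 3 weeks, groups of 20 received saline, 2 mg kg−1 i.p., or 0.6 mg kg−1 aerosol on 4 consecutive days over 4 weeks. At 7 weeks, lungs weighed; burden = tumour-bearing minus normal lung weight (rats without tumour cells). Lungs inflated with 10% neutral-buffered formalin at 25 cm for 6 h; 5-μm paraffin sections, H&E. t-test/ANOVA.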

[4] = tested on: Calu-6 tumours; experiment: Gene expression in lung tumours; type: in vivo, Rowett nude rats
Procedure, shortened: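 Male nude rats (8–10 weeks) given orotracheal Calu-6 cells. From week 3 they received saline, 2 mg kg−1 i.p., or 0.6 mg kg−1 aerosol on 4 consecutive days for 4 weeks. Five tumours from each of four rats per group; RNA by TRI-reagent, 1 μg reverse transcribed; TaqMan qPCR normalised to GAPDH. 2−ΔΔCt relative to vehicle tumours; triplicate assays; mean±s.e.m.; two-sample t-test.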

[5] = tested on: Calu-6 tumours; experiment: Gene methylation profiling of tumours; type: in vivo, Rowett nude rats
Procedure, shortened: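 Bisulphite-treated DNA from Calu-6 lung tumours (three per rat, four rats per group: vehicle, i.p. or aerosol) run on HM450K arrays. Normal bronchial epithelial lines from three never smokers used as reference. Probes from 200 bp 5′ of TSS through 5′-UTR; X, Y and imprinted genes excluded. Background corrected by normal-exponential method; β-values 0–1. Genes with normal β ⩾0.2 excluded. Vehicle β ⩾0.45 counted as methylated; ⩾20% β drop counted as demethylation.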

[6] = tested on: Calu-6 cells; conditions: systemic delivery, previous study; ref Belinsky et al, 2011; cited from earlier work
[7] = tested on: lung cancer; conditions: nebuliser, ref Lemarie et al, 2011, cited from earlier work
[8] = aerosol, 0.6 mg kg^−1 inhaled deposited dose, 90 min nose-only, single dose
[9] = plasma, inhaled or intranasal, 0.6 mg/kg
[10] = systemic, intraperitoneal injection 2 mg kg^−1, single dose

Nc1ncn([C@@H]2O[C@H](CO)[C@@H](O)[C@H]2O)c(=O)n1 [5-Aza, 5-azacytidine]
AUC Lung [1, 8]: 8460 ng·h/mL
Concentrationmax Lung [1, 8]: 7883 ng/mL
Concentrationmax Plasma [1, 8]: 893 ng/mL
half-life ([1]; lung, inhaled or intranasal, 0.6 mg/kg): 110 min
half-life ([1]; lung, ip, 2 mg/kg): 8.4 min
AUC [1, 9]: 1890 ng·h/mL
half-life [1, 9]: 74.4 min
AUC ([1]; plasma, ip, 2 mg/kg): 19100 ng·h/mL
half-life ([1]; plasma, ip, 2 mg/kg): 25.2 min
AUC Lung [1, 10]: 1082 ng·h/mL
Concentrationmax Lung [1, 10]: 2147 ng/mL
Concentrationmax Plasma [1, 10]: 15 492 ng ml^−1
average MMAD (mean mass aerodynamic diameter) [2]: 0.71 μm
Lung weight, mean±s.d. ([3]; aerosol 0.6 mg kg^−1, 4 consecutive days over 4 consecutive weeks, N=17): 3.72 ± 0.82 g
reduction in tumour burden ([3]; aerosol delivery over 4 weeks): 29%
removal of the pleomorphic cell population of tumours ([3]; inhaled delivery, histology (not shown)): equally effective as systemic delivery
weight gain of rats ([3]; irrespective of treatment route): 15–20%
Lung weight, mean±s.d. ([3]; systemic 2 mg kg^−1, 4 consecutive days over 4 consecutive weeks, N=18): 3.58 ± 0.95 g
reduction in tumour burden ([3]; systemic delivery over 4 weeks): 34%
effect on the expression of Bik ([4]; aerosol delivery compared with systemic delivery, P<0.001): more profound effect
expression of p21 (WAF1) ([4]; following systemic or aerosol delivery): increased to a similar extent
average number of genes showing ⩾20% demethylation ([5]; aerosol delivery): 521 genes
genes classified as methylated in the Calu-6 tumours that responded ([5]; aerosol delivery, on average): approximately 50%
genes commonly demethylated in 75% of tumours ([5]; aerosol exposure): 501 genes
genes in common across all tumours demethylated ⩾20% ([5]; aerosol-treated rats): 300 genes
average number of genes showing ⩾20% demethylation ([5]; systemic delivery): 352 genes
genes commonly demethylated in 75% of tumours ([5]; systemic exposure): 275 genes
genes in common across all tumours demethylated ⩾20% ([5]; systemic treatment): 20 genes
pleomorphic cell population in residual tumour [6]: < 5 % of the residual tumour

Nc1ccn([C@@H]2O[C@H](CO)[C@@H](O)C2(F)F)c(=O)n1 [Gemcitabine]
total dose delivered to the lungs, on average ([7]; 1 day per week for 9 consecutive weeks): 42±16%
toxicity [7]: no haematologic toxicity, nephrotoxicity, or neurotoxicity were observed
